# Results: ChEMBL document CHEMBL1152537, “Special feature of mixed phosphotriester derivatives of cytarabine” (Bioorg Med Chem, 2009)
# Key:
# [1] = Half life in total cell extract of deoxynucleoside analogue-sensitive mouse L1210 cells by HPLC analysis in presence of snake venom phosphodiesterase; assay type: ADME, cell-based
# [2] = Half life in total cell extract of nucleoside analogue-resistant mouse L1210 10K cells by HPLC analysis in presence of snake venom phosphodiesterase; assay type: ADME, cell-based
# CCRF-CEM [3] = assay: Resistance ratio of IC50 for deoxynucleoside analogue-resistant human CEM/ARAC8C cells to IC50 for deoxynucleoside analogue-sensitive human CCRF-CEM cells; assay type: functional
# Method in brief: (§1)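 RR is the 3-day MTT IC50 in the resistant line divided by the IC50 in its sensitive parental line. Significance between IC50s and RRs was tested by Student's t-test.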
# [4] = Cytotoxicity against deoxycytidine kinase deficient and deoxynucleoside analogue-resistant human MESSA 10K cells after 3 days by MTT assay; assay type: functional, cell-based; conditions: 72 h
# Method in brief: (§2)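 Adherent lines (Messa in RPMI, MCF7 in DMEM, each with 10% FBS, L-glutamine and penicillin/streptomycin) seeded at 3000 cells/well and left 24 h at 37 °C before drugs were added over a concentration range. After 3 days at 37 °C, MTT (100 µg) was added for 2 h and the formazan dissolved in isopropanol/HCl/water for optical density.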
# [5] = Cytotoxicity against nucleoside transporter deficient and deoxynucleoside analogue-resistant human CEM/ARAC8C cells after 3 days by MTT assay; assay type: functional, cell-based; conditions: 72 h
# MCF7 [6] = assay: Cytotoxicity against deoxynucleoside analogue-resistant human MCF7 1K cells overexpressing ribonucleotide reductase after 3 days by MTT assay; assay type: functional, cell-based; conditions: MCF7, 72 h; method in brief: as §2
# CCRF-CEM [7] = assay: Cytotoxicity against deoxynucleoside analogue-sensitive human CCRF-CEM cells after 3 days by MTT assay; assay type: functional, cell-based; conditions: 72 h
# Method in brief: (§3)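 Suspension lines (CCRF-CEM, L1210) grown in RPMI with 10% FBS, L-glutamine and penicillin/streptomycin, added at 10,000 cells/well directly to media holding graded drug concentrations. After 3 days at 37 °C, MTT (100 µg) was added for 2 h and the formazan dissolved in isopropanol/HCl/water for optical density.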
# L1210 [8] = assay: Resistance ratio of IC50 for deoxynucleoside analogue-resistant mouse L1210 10K cells to IC50 for deoxynucleoside analogue-sensitive mouse L1210 cells; assay type: functional; method in brief: as §1
# [9] = Cytotoxicity against deoxynucleoside analogue-sensitive human MESSA cells after 3 days by MTT assay; assay type: functional, cell-based; conditions: MES-SA, 72 h; method in brief: as §2
# L1210 [10] = assay: Cytotoxicity against deoxycytidine kinase deficient and nucleoside analogue-resistant mouse L1210 10K cells after 3 days by MTT assay; assay type: functional, cell-based; conditions: L1210, 72 h; method in brief: as §3
# L1210 [11] = assay: Cytotoxicity against deoxynucleoside analogue-sensitive mouse L1210 cells after 3 days by MTT assay; assay type: functional, cell-based; conditions: L1210, 72 h; method in brief: as §3
# MCF7 [12] = assay: Cytotoxicity against deoxynucleoside analogue-sensitive human MCF7 cells after 3 days by MTT assay; assay type: functional, cell-based; conditions: MCF7, 72 h; method in brief: as §2
smiles,measurement,setting,value
Cc1cn([C@@H]2O[C@H](COP(=O)([O-])Oc3ccccc3)[C@@H](N=[N+]=[N-])[C@@H]2O)c(=O)[nH]c1=O.[Na+],half-life,[1],53 min
same,half-life,[2],53 min
Cc1cn([C@H]2C[C@H](O)[C@@H](COP(=O)(O)Oc3ccc([N+](=O)[O-])cc3)O2)c(=O)[nH]c1=O,half-life,[1],43 min
same,half-life,[2],43 min
Nc1ccn([C@@H]2O[C@H](COP(=O)([O-])Oc3ccccc3)[C@@H](O)[C@@H]2O)c(=O)n1.[Na+],half-life,[1],276 min
same,half-life,[2],276 min
Nc1ccn([C@@H]2O[C@H](CO)[C@@H](O)[C@@H]2O)c(=O)n1 [CYTARABINE],Ratio IC50,CCRF-CEM [3],100000
same,IC50,[4],6330 µM
same,IC50,[5],100 µM
same,IC50,MCF7 [6],0.04 µM
same,IC50,CCRF-CEM [7],0.001 µM
same,Ratio IC50,L1210 [8],257500
same,IC50,[9],1.7 µM
same,IC50,L1210 [10],103 µM
same,IC50,L1210 [11],0.0004 µM
same,IC50,MCF7 [12],0.004 µM
